Screening data (PubChem BioAssay)
Only some compounds are listed: those with a hit (about 5.6% of all), similar ones and a draw of the others.
NR3A LBD binder: NR3A (human) ligand-binding domain modulation. NR3A LBD differential scanning fluorimetry, Tm shift; 0% = protein alone, 100% = glycine-bound protein. Tm shift relative to glycine control, % at 25 µM. 2.5% of 340,000 active;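 active = melting temperature shift of at least 10% of the positive control shift, at one fixed dose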
CHOP inh: blocks CHOP induction under ER stress. CHO-K1 CHOP-promoter luciferase, tunicamycin-induced, 15-18 h. AID 2732. 3.8% of 220,000 active. inhibition, % at 10 µM;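 active = compounds that reduced the stress-induced luciferase reporter signal by more than about 70% of percent inhibition, limit read from the data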;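 also: 0% = tunicamycin plus vehicle and 100% = wells without tunicamycin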
UPR XBP1 act: activators of adaptive arm of unfolded protein response (XBP1). CHO-XBP1 luciferase reporter, IRE1-XBP1 UPR activation, luminescence; percent of tunicamycin response, DMSO as zero. activation, % at 20 µM. 0.33% of 330,000 active;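 active = versus positive control, 20 µM dose yields 30% or more activation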;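 also: 100% = tunicamycin at 10 µg/mL and 0% = DMSO only wells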
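Material – CHO cell line with stable XBP1 luciferase reporter · Buffer or medium – F12 plus 10% FBS · Compound – single point, 20 µM final compound, 1% DMSO · Schedule – 16-18 h cell attachment at 37 °C, then 6 h compound exposure · Signal – Steady-Glo luminescence read · Benchmarks – high control tunicamycin 10 µg/mL final, low control DMSO vehicle only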
aDG glyco up: alpha-DG glycosylation activation; Pro5-aDG cells, alpha-DG glycosylation AlphaScreen (IIH6); 0% Pro5, 100% B10-LARGE cell signal; 0.22% of 360,000 active; activation, % at 10 µM;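 active = activation of at least 8% versus controls, or a plate z-score of at least 8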;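 also: Pro5 are CHO cells carrying HIG-tagged alpha-DG that lacks glycosylation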
MPTP block: permeability transition pore inhibition; isolated mouse mitochondria, Ca2+ swelling absorbance, 30 min; inhibition, % at 10 µM; 1.4% of 360,000 active; AID 602449;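 active = inhibition of 50% or more, scaled per plate between neutral and stimulator controls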;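 also: 0% = DMSO wells given calcium and 100% = 1 mM EGTA wells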
UPR CHOP act: activators of apoptotic arm of unfolded protein response (CHOP). CHO-CHOP luciferase reporter, UPR activation, luminescence; percent of tunicamycin response over DMSO baseline. activation, % at 10 µM. 0.34% of 330,000 active;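 active = at 10 µM dose, activation of 40% or more, normalized to positive control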;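 also: 100% = tunicamycin at 10 µg/mL and 0% = DMSO alone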
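measured by = luciferase luminescence | assay system = CHO-CHOP cells, stable luciferase reporter of PERK-eIF2a-CHOP signalling | amount = 500 reporter cells seeded per well | timing = 6 h compound exposure at 37 °C after overnight seeding | controls = positive tunicamycin 10 µg/mL, negative DMSO alone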
CHOP confirm: confirmation of CHOP induction inhibitors; 45% of 2,100 active; shares compounds with CHOP inh; CHO-CHOP promoter luciferase reporter, tunicamycin-induced, luminescence; inhibition, % at 10 µM;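 active = mean of three repeat readings of reporter signal inhibition above a set limit, cut at about 70% in these data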;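 also: 0% = tunicamycin plus vehicle and 100% = wells lacking tunicamycin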
Active calls of the source: *; nt = not tested or not shown.

SMILES	NR3A LBD binder	CHOP inh	UPR XBP1 act	aDG glyco up	MPTP block	UPR CHOP act	CHOP confirm
Cn1c(=O)cc(SCC(=O)NCCC2=CCCCC2)c2ccc(Cl)cc21	-8	97*	3	0	-3	0	90*
Cc1nn(C)c(C)c1CNC(=O)Nc1ccc(Cl)cc1	-2	5	0	0	2	2	nt
Cc1ccc(-n2c(=O)[nH]c3c(C(N)=O)nc(-c4ccc(C)o4)nc32)cc1	-1	107*	-2	0	-6	0	121*
COc1ccc2cc(C(=O)N/N=C/c3sc4ccccc4c3O)ccc2c1	12*	97*	-1	0	22	2	-17
Cc1cccc(NC(=O)C(=O)NNC(=O)c2ccc(C(C)(C)C)cc2)c1	-3	nt	6	0	4	2	nt
CCOC(=O)c1c(C)sc2c1N(C(=O)CCl)c1cc(Cl)ccc1S2	1	nt	-7	0	-1	14	-24
O=S(=O)(Nc1ccc(N2CCCCC2)cc1)c1ccc(F)c(F)c1	-2	100*	-4	0	3	-3	11
COc1ccc(-c2cc3cccc(OC)c3oc2=O)cc1	-1	nt	-6	0	0	-1	nt
COc1ccc(C(=O)Nc2ccccc2C(=O)NCc2cccnc2)cc1	2	nt	-4	0	-1	3	nt
CN1CCC(N(C)C(=O)c2ccc(Cl)c(S(=O)(=O)N(C)c3ccc(Cl)cc3)c2)CC1	0	nt	-2	0	10	4	nt
COc1ccc(NC(=S)N(CCC(C)C)C2CCN(C(C)C)CC2)cc1	0	nt	-3	0	0	1	nt
Cc1ccc(NC(=O)Cn2c(O)c(N=NC(=O)c3cc4ccccc4cc3O)c3ccccc32)cc1	6	97*	nt	-1	0	nt	-21
CCOC(=O)C1(C)NC(c2ccccc2F)C2C(=O)N(CC)C(=O)C21 (stereo not given)	0	-14	-2	0	1	1	nt
CCCc1cc(=O)[nH]c(Nc2ccc(N3CCCCC3)cc2)n1	-1	107*	-1	1	10	-3	94*
C[C@@H]1CN([C@H](C)CO)C(=O)CCCn2nncc2CO[C@H]1CN(C)CC1CC1	nt	nt	nt	0	1	nt	nt
C=CCOC(=O)C1=C(C)NC(SCC(=O)Nc2nccs2)=C(C#N)C1c1ccc(Cl)cc1 (stereo not given)	-11	106*	4	0	0	1	132*
Cc1cccc(OCCn2c(NC(=O)c3ccco3)nc3ccccc32)c1	-7	104*	7	1	1	1	-12
COc1cc(OC)cc(C(=O)N2CCN(c3ccc(N4CCOCC4)nn3)CC2)c1	nt	nt	1	0	2	1	nt
CC(C)(C)c1cc(NC(=O)Nc2ccc(Cl)cc2Cl)no1	8	96*	1	0	30	3	13
COc1ccc(/C=N/NC(=O)COc2ccccc2-c2ccccc2)cc1	-12	106*	9	0	4	1	11
CCOC(=O)c1cnc(-n2nc(C)cc2C)nc1Nc1ccc(OC)cc1	1	-67	18	4	0	30	nt
COc1ccc(N2CCN(C(=O)CCc3nnc4ccc(N5CCCC5)nn34)CC2)cc1	3	nt	1	0	-2	0	nt
O=C(c1nn2c(C(F)(F)F)cc(-c3ccccc3)nc2c1Cl)N1CCN2CCCC2C1 (stereo not given)	2	nt	0	0	0	3	nt
CC(C)(C)c1ccc(C(=O)NNC(=O)c2cccc(Br)c2)cc1	1	102*	11	0	0	1	94*
O=[N+]([O-])c1ccc(N=NN(CCO)CCO)cc1	2	-1	-1	0	0	0	nt
SMILES	NR3A LBD binder	CHOP inh	UPR XBP1 act	aDG glyco up	MPTP block	UPR CHOP act	CHOP confirm
COC(=O)c1cc2sc(Cl)cc2n1CC(=O)Nc1cccc(SC)c1	15*	99*	-1	0	48	0	-3
CC(C)CCN1CCC[C@]2(N[C@H](c3ccc(C(F)(F)F)cc3)[C@@H]3C(=O)N(Cc4ccccc4)C(=O)[C@@H]32)C1=O	nt	nt	nt	0	1	nt	nt
Cc1ccc(Nc2nc(N)nc(CN3CCN(c4ccccc4)CC3)n2)cc1Cl	2	103*	5	1	-2	0	75*
CCOc1ccc2nc(NC(=O)CSc3nc4c(c(=O)n(C)c(=O)n4C)n3C(C)C)sc2c1	-1	105*	4	1	4	1	84*
C=CCn1c(=O)c(C(=O)Nc2ccccc2O)c(O)c2ccccc21	-1	104*	0	0	1	-1	-64
COc1cccc(N2CCN(c3ncnc4c3[nH]c3ccccc34)CC2C)c1 (stereo not given)	nt	109*	-11	nt	nt	-6	117*
Cc1cccc(Oc2ccccc2NC(=O)c2cnccn2)c1	0	99*	-1	0	-2	-3	-16
COc1ccc(N=c2ssnc2Cl)cc1	22*	109*	-3	0	-1	5	2
O=C(N=Nc1c(O)n(Cc2ccccc2)c2ccccc12)c1cc2ccccc2cc1O	13*	106*	nt	0	2	nt	95*
COc1ccccc1/C=C1\N=C(C(C)(C)C)OC1=O	5	nt	-1	0	-1	-1	nt
Cc1ccc(O)c(C2=Nc3ccccc3N=C(c3ccc([N+](=O)[O-])cc3)C2)c1	-10	-17	-3	0	4	-2	nt
S=c1[nH]nc(C2CCCCC2)n1/N=C/C=C/c1ccccc1	-3	105*	1	0	4	-1	106*
Cc1ccc(Oc2nc3ccccc3n3cccc23)cc1	-9	65	1	0	1	0	nt
Cc1cc(C)nc(NC(=O)c2ccc3c(c2)OCO3)c1	nt	8	3	nt	nt	5	nt
Cc1ccc(C)c(S(=O)(=O)ON2C(=O)c3ccccc3C2=O)c1	5	106*	2	0	6	-1	106*
COCCNC(=S)NNC(=O)c1cc(C2CC2)nc2ccccc12	-1	nt	-3	0	-1	2	nt
